# Measured values from ChEMBL document CHEMBL4138245, “Design and synthesis of novel quinacrine-[1,3]-thiazinan-4-one hybrids for their anti-breast cancer activity” (Eur J Med Chem, 2018).
# The source made the active and inactive calls. The calls are words filed in the database; no cut-off is given here.
# Tests used:
# [1] = test system: MDA-MB-468; assay: Antiproliferative activity against human MDA-MB-468 cells after 48 hrs by SRB assay; assay type: functional, cell-based; conditions: MDA-MB-468, 48 h
# Method in brief: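 SRB assay: 5,000-10,000 cells/well plated, 24 h at 37 °C/5% CO2 before drug; seven concentrations from 100 μM down (two- to ten-fold serial dilutions, DMSO ≤0.1% final) for 48 h; TCA fixation (10% final, 60 min, 4 °C), 0.4% SRB in 1% acetic acid, solubilized in 10 mM Tris base, absorbance 515-564 nm; growth = (Ti−Tz)/(C−Tz)×100; IC50 from sigmoidal variable-slope fit; triplicates, ≥2 independent experiments.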
# [2] = test system: MCF7; assay: Anticlonogenic activity against human MCF7 cells at 0.39 to 1.5 uM after 12 hrs by crystal violet staining based assay; assay type: functional, cell-based
# Method in brief: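 Clonogenic assay: 1000 cells/well seeded, treated after overnight attachment for 12 h, then medium replaced and cells grown until control colonies were large enough; colonies stained with crystal violet.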
# [3] = test system: BT-20; assay: Antiproliferative activity against human BT20 cells assessed as compound concentration required to show complete inhibition of cell viability up to 96 hrs by SRB assay; assay type: functional
# [4] = test system: BT-474; assay: Antiproliferative activity against human BT474 cells assessed as compound concentration required to show complete inhibition of cell viability up to 96 hrs by SRB assay; assay type: functional
# [5] = test system: SK-BR-3; assay: Antiproliferative activity against human SK-BR-3 cells assessed as compound concentration required to show complete inhibition of cell viability up to 96 hrs by SRB assay; assay type: functional
# [6] = test system: PC-3; assay: Antiproliferative activity against human PC3 cells assessed as compound concentration required to show complete inhibition of cell viability up to 96 hrs by SRB assay; assay type: functional
# [7] = test system: MCF7; assay: Cell cycle arrest in human MCF7 cells assessed as accumulation at sub-G1 phase at 2 uM after 48 hrs by propidium iodide staining based flow cytometry; assay type: functional
# Method in brief: (§1)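 MCF7, MDA-MB231 and non-cancer 184B5 breast cells exposed to 2 μM for 48 h, then cell-cycle analysis by flow cytometry; duplicates, repeated three times.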
# [8] = test system: MDA-MB-231; assay: Cell cycle arrest in human MDA-MB-231 cells assessed as accumulation at sub-G1 phase at 2 uM after 48 hrs by propidium iodide staining based flow cytometry; assay type: functional; method in brief: as §1
# [9] = test system: 184B5; assay: Cell cycle arrest in human 184B5 cells at 2 uM after 48 hrs by propidium iodide staining based flow cytometry; conditions: 184b5, 48 h; method in brief: as §1
# [10] = test system: MDA-MB-231; assay: Inhibition of DNA replication in human MDA-MB-231 cells assessed as EdU incorporation at 2 uM pretreated for 48 hrs followed by EdU addition at final 45 mins of 48 hrs incubation time (reference value: 45 to 63%); assay type: functional; set-up: scale not given: the % may be the effect or the level left
# [11] = test system: MCF7; assay: Effect on Cyclin-D protein expression in human MCF7 cells at 2 uM after 24 to 72 hrs by Western blot method; assay type: functional, cell-based
# [12] = test system: MCF7; assay: Induction of DNA damage in human MCF7 cells assessed as increase in gammaH2Ax level at 2 uM after 24 to 48 hrs by Western blot method; assay type: functional, cell-based
# [13] = target: T1, Serine/threonine-protein kinase Chk1 (Homo sapiens) (UniProt O14757); assay: Induction of CHK1 phosphorylation at S298 residue in human MCF7 cells at 2 uM after 12 to 48 hrs by Western blot method; assay type: cell-based
# T1 sequence (whole entry): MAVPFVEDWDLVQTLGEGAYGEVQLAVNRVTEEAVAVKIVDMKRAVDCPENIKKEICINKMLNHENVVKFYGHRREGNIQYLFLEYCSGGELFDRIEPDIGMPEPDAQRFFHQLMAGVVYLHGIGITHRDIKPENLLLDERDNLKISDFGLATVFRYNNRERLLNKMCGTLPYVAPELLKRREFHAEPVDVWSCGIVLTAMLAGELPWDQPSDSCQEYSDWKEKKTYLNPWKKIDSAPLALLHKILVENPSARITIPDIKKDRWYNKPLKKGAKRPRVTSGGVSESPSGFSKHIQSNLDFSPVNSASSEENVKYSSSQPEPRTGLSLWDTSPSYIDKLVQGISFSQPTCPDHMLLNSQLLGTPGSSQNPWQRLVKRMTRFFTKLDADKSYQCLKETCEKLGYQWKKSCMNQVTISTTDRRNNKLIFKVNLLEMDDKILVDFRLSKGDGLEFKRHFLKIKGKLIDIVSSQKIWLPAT
# [14] = target: Serine/threonine-protein kinase mTOR (Homo sapiens) (UniProt P42345); assay: Inhibition of mTOR phosphorylation at S2448 residue in human MCF7 cells at 2 uM after 6 hrs by Western blot method; assay type: cell-based
# [15] = Selectivity index, ratio of compound concentration for cell killing activity in human MCF10A cells to compound concentration for cell killing activity in human MCF7 cells; assay type: toxicity, cell-based; conditions: MCF10A cells versus MCF7 cells, read-out: Selectivity Index
# [16] = Selectivity index, ratio of compound concentration for cell killing activity in human MCF10A cells to compound concentration for cell killing activity in human BT474 cells; assay type: toxicity, cell-based; conditions: MCF10A cells versus BT474 cells, read-out: Selectivity Index
# [17] = Selectivity index, ratio of compound concentration for cell killing activity in human MCF10A cells to compound concentration for cell killing activity in human SK-BR-3 cells; assay type: toxicity, cell-based; conditions: MCF10A cells versus SK-BR-3 cells, read-out: Selectivity Index
# [18] = Selectivity index, ratio of compound concentration for cell killing activity in human MCF10A cells to compound concentration for cell killing activity in human MDA-MB-231 cells; assay type: toxicity, cell-based; conditions: MCF10A cells versus MDA-MB-231 cells, read-out: Selectivity Index
# [19] = Selectivity index, ratio of compound concentration for cell killing activity in human MCF10A cells to compound concentration for cell killing activity in human MDA-MB-468 cells; assay type: toxicity, cell-based; conditions: MCF10A cells versus MDA-MB-468 cells, read-out: Selectivity Index
# [20] = Selectivity index, ratio of compound concentration for cell killing activity in human MCF10A cells to compound concentration for cell killing activity in human PC3 cells; assay type: toxicity, cell-based; conditions: MCF10A cells versus PC3 cells, read-out: Selectivity Index
# [21] = Selectivity index, ratio of compound concentration for cell killing activity in human 184B5 cells to compound concentration for cell killing activity in human CAMA1 cells; assay type: toxicity, cell-based; conditions: 184B5 cells versus CAMA1 cells, read-out: Selectivity Index
# [22] = Selectivity index, ratio of compound concentration for cell killing activity in human 184B5 cells to compound concentration for cell killing activity in human A549 cells; assay type: toxicity, cell-based; conditions: 184B5 cells versus A549 cells, read-out: Selectivity Index
# [23] = Selectivity index, ratio of compound concentration for cell killing activity in human 184B5 cells to compound concentration for cell killing activity in human NCI-H1975 cells; assay type: toxicity, cell-based; conditions: 184B5 cells versus NCI-H1975 cells, read-out: Selectivity Index
compound,measurement,setting,value
COc1ccc2nc3cc(Cl)ccc3c(NCCCN3C(=O)CCSC3c3cccs3)c2c1 (stereo not drawn),IC50,[1],1730 nM
same,Activity,[2],Active
same,Activity,[3],1 µM
same,Activity,[4],1 µM
same,Activity,[5],2 µM
same,Activity,[6],2 µM
same,Activity,[7],Active
same,Activity,[8],Active
same,Activity,[9],Non-Toxic
same,Activity,[10],10%
same,Activity,[11],inactive
same,Activity,[12],inactive
same,Activity,[13],inactive
same,inhibition,[14],Active
same,selectivity ratio,[15],3 to 6
same,selectivity ratio,[16],3 to 6
same,selectivity ratio,[17],3 to 6
same,selectivity ratio,[18],3 to 6
same,selectivity ratio,[19],3 to 6
same,selectivity ratio,[20],3 to 6
same,selectivity ratio,[21],3 to 6
same,selectivity ratio,[22],3 to 6
same,selectivity ratio,[23],3 to 6
